In article PMC5131813 (Molecular Pain, 2016):

What was measured:
[1] = tested on: 40 targets including GPCRs, ion channels, and kinases; assay: CEREP selectivity profiling; assay type: binding
human TRPA1 = human TRPA1 (Homo sapiens, UniProt O75762); assay: TRPA1 activation by AITC, antagonist assay; assay type: cell-based; conditions: read-out: human TRPA1 activation by AITC IC90
rTRPV3 = molecular target: T1, rTRPV3 (Rattus norvegicus, UniProt Q4QYD9); assay: TRP channel selectivity, luminescence calcium assay in CHO cells; assay type: cell-based
T1 sequence (Q4QYD9 1-791): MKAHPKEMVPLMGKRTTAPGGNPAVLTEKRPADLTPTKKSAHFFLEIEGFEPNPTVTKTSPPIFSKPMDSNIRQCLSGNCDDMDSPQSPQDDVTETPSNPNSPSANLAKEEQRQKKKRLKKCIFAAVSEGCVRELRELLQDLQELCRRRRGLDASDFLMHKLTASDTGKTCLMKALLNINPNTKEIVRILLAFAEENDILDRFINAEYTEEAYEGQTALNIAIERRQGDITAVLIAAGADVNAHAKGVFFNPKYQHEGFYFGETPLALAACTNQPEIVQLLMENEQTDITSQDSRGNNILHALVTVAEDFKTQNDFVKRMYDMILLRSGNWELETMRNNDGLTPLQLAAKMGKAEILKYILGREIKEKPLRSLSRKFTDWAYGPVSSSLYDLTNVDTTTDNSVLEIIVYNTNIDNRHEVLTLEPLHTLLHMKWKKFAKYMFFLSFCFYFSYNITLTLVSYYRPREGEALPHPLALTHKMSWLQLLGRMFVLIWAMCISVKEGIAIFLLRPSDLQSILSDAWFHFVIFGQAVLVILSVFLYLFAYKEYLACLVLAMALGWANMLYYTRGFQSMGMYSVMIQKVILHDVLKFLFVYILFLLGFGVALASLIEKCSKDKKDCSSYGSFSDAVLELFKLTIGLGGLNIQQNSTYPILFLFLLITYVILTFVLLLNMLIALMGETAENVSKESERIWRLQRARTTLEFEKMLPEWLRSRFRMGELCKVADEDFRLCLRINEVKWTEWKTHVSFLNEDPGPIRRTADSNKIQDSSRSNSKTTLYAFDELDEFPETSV
Method in brief: (§1)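 Tetracycline-inducible stable CHO lines co-expressing aequorin were induced with 0.5 µg/ml tetracycline 24 h before the assay. Cells were loaded for 2 h in pH 7.2 F12 with 30 mM HEPES and 15 µM coelenterazine. Test compound was added 2.5 min before agonist: 200 µM 2-APB for TRPV3, or 1 µM icilin or 12 °C cold buffer for TRPM8. Luminescence was read by CCD luminometer, and IC50 was fitted.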

hTRPV1 = hTRPV1 (Homo sapiens, UniProt Q8NER1); assay: TRP channel selectivity, calcium assay; assay type: cell-based
[2] = Pharmacokinetics in plasma and brain; assay type: in vivo; conditions: Sprague-Dawley, rat
rTRPM8 = rTRPM8 (Rattus norvegicus, UniProt Q8R455); assay: TRP channel selectivity, luminescence calcium assay in CHO cells; assay type: cell-based
Method in brief: as §1

[3] = Plasma protein binding by ultracentrifugation; assay type: in vitro ADME; conditions: male, rat
Method in brief: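 Test compound at 5 µg/mL was incubated in male rat plasma for 15 min at 37 °C, then ultracentrifuged at 16,128 × g for 3 h at 37 °C. Samples were precipitated with acetonitrile containing internal standard, dried under nitrogen, reconstituted in methanol/water 50:50 and quantified by LC-MS/MS against calibration standards. The unbound fraction was taken as measured/nominal concentration.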

[4] = tested on: open field activity in rats; assay: Open field activity; assay type: in vivo; conditions: rat open field, 60 min; for effect on total distance traveled vs vehicle: AMG0902 30-300 mg/kg, gabapentin 200 mg/kg p.o.
Method in brief: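 Male Sprague-Dawley rats (220–300 g) were kept on a reversed light cycle for ≥1 week and acclimated 1 h. Test compound (30, 100 or 300 mg/kg), vehicle or gabapentin 200 mg/kg p.o. (same vehicle) was given 1 h before the rat was placed in a 41×41×38 cm box with 32 photocells. Beam breaks, distance, time and stereotypic movements were logged per minute over 60 min.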

[5] = tested on: SNL-induced tactile allodynia; assay: SNL-induced tactile allodynia; assay type: in vivo; conditions: rat; 1 h and 2 h
Method in brief: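 Two weeks after spinal nerve ligation, rats on a metal mesh floor were tested with nine von Frey filaments at near-equal log intervals. Filaments were applied to the mid-plantar glabrous area of the injured paw, and the 50% withdrawal threshold was found by the up-down method. After a baseline reading, rats received oral vehicle, test compound (100 or 300 mg/kg) or gabapentin 200 mg/kg and were retested at 1 and 2 h. Thresholds were log-transformed before statistics.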

rTRPA1 = rTRPA1 (Rattus norvegicus, UniProt Q6RI86); assay: rTRPA1 agonism assay; assay type: cell-based
[6] = tested on: CFA-induced hypersensitivity; assay: CFA-induced decreased rearing in an open field assay; assay type: in vivo; conditions: rat; for rearing time: 23 h after CFA, 60 min, CFA vehicle 204 ± 25 s; for effect on CFA-induced reduction in rearing: naproxen sodium 3 mg/kg, AMG0902 up to 100 mg/kg
[7] = Unbound plasma exposure in pharmacodynamic and pain models; assay type: in vivo, rat
Method in brief: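 Rats in the pain models were dosed orally with test compound in 1% Tween80/2% HPMC/97% water/methanesulfonic acid pH 2.2. Plasma drug levels were measured by LC-MS/MS after protein precipitation, using a structurally similar internal standard and calibration standards serially diluted into blank plasma from a 1 mg/mL DMSO stock.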

hTRPV4 = hTRPV4 (Homo sapiens, UniProt Q9HBA0); assay: TRP channel selectivity, luminescence calcium assay in CHO cells; assay type: cell-based
Method in brief: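 A tetracycline-inducible CHO line expressing human TRPV4 plus aequorin was induced with 0.5 µg/ml tetracycline 24 h before the assay. Cells were loaded for 2 h in pH 7.2 F12 containing 30 mM HEPES, 1 mM CaCl2, 0.3% BSA and 15 µM coelenterazine. Test compound was added 2.5 min before 1 µM 4α-PDD. Luminescence was read on a CCD-camera luminometer, and IC50 was calculated.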

rat TRPV1 = rat TRPV1 (Rattus norvegicus, UniProt O35433); assay: TRP channel selectivity, luminescence calcium assay in CHO cells; assay type: cell-based
Method in brief: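 A CHO line constitutively expressing rat TRPV1 plus aequorin was used without tetracycline induction. Cells were loaded for 2 h with 15 µM coelenterazine in pH 7.2 F12 containing 30 mM HEPES. Test compound was added 2.5 min before 0.5 µM capsaicin. Luminescence was recorded by a CCD-camera luminometer, and IC50 was derived by curve fitting.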

TRPA1 [8] = molecular target: T2, TRPA1 (Rattus norvegicus, UniProt Q6RI86); conditions: 1, 3, 10, and 30 mg/kg; cited from earlier work
rat TRPA1 = rat TRPA1 (Rattus norvegicus, UniProt Q6RI86); assay: Agonist-induced TRPA1 activation in stably expressing CHO cells; assay type: cell-based; conditions: for IC50: stably expressing CHO cells
TRPA1 [9] = molecular target: T2, TRPA1; assay: AITC-induced licking/flinching model; assay type: in vivo; conditions: po, read-out: Rat AITC PD model IC90
Method in brief: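 Rats dosed p.o. at 0.3, 1, 3 or 10 mg/kg, or vehicle (1% Tween80/2% HPMC/97% water/methanesulfonic acid, pH 2.2), 60 min before intraplantar AITC (30 µl, in 0.5% Tween 80/PBS). A blinded observer counted flinches and guard/licks >3 s for 1 min post-injection. Plasma levels were measured by LC-MS/MS. IC90 came from sigmoidal fit of individual response versus plasma concentration.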

mouse TRPA1 = mouse TRPA1 (Mus musculus, UniProt Q8BLA8); assay: TRPA1 activation by AITC, antagonist assay; assay type: cell-based
C-fibers = conditions: cited from earlier work
CCI, SNL, CFA = conditions: cited from earlier work
[10] = tested on: AITC-induced licking/biting; conditions: cited from earlier work

Sequence of rat TRPA1 (Q6RI86 whole entry): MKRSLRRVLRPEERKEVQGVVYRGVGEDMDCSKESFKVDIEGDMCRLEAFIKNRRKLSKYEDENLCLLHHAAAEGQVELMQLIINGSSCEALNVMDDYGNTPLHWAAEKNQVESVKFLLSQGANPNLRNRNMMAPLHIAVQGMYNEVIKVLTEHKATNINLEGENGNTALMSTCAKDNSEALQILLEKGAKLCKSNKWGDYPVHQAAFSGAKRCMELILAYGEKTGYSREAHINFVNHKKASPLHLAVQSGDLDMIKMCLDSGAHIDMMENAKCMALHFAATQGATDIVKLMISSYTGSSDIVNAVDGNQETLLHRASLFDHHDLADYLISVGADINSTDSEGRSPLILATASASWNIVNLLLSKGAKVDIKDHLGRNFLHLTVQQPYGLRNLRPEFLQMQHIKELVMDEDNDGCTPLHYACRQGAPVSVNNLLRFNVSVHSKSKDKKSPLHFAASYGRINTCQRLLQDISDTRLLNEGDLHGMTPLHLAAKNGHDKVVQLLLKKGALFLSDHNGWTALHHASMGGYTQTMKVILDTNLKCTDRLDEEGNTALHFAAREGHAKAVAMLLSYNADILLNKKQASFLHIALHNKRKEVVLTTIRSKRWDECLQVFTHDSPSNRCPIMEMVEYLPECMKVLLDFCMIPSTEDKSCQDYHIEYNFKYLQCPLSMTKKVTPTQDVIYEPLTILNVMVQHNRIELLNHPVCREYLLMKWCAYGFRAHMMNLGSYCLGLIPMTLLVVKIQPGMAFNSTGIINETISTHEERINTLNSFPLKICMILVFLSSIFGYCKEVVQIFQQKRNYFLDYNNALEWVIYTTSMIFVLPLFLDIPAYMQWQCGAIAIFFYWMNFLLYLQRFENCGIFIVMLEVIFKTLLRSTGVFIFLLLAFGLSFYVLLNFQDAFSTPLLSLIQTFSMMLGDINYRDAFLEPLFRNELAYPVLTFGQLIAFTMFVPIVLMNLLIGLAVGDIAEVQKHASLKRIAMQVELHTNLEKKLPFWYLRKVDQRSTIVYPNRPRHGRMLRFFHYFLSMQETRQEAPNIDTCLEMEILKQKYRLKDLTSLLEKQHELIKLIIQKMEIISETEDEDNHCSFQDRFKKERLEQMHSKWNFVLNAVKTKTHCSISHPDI
T2 sequence (Q6RI86 whole entry): as above
Sequence of rTRPA1 (Q6RI86 whole entry): as above
Sequence of human TRPA1 (O75762 whole entry): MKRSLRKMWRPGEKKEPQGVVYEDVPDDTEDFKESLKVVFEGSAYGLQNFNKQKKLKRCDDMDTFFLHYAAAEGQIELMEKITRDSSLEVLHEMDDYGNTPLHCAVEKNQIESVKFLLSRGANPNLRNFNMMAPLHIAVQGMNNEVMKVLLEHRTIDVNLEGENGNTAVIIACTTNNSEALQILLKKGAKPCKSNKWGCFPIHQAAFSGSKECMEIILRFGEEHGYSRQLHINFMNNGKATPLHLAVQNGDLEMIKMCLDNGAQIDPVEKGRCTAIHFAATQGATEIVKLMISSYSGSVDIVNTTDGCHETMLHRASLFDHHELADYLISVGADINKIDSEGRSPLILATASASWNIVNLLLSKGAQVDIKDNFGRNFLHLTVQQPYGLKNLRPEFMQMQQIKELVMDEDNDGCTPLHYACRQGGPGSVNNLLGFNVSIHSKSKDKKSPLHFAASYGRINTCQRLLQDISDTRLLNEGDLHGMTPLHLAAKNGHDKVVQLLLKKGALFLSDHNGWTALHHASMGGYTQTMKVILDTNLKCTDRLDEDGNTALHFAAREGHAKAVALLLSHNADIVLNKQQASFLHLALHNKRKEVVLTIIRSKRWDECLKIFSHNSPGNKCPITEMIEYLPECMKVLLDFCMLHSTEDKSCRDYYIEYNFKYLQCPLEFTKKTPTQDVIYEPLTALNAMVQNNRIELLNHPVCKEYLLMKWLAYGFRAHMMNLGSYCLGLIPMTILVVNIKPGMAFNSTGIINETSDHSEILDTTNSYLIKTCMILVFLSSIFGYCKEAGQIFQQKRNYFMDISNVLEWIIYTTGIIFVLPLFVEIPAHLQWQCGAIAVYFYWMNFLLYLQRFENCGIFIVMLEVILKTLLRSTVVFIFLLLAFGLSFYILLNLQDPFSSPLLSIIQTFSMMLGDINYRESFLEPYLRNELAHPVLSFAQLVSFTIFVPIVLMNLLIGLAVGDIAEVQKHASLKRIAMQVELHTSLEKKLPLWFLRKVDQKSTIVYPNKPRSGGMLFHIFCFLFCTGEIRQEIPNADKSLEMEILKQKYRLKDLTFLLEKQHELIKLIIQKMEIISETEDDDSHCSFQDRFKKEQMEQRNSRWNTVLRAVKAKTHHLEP
Sequence of rTRPM8 (Q8R455 whole entry): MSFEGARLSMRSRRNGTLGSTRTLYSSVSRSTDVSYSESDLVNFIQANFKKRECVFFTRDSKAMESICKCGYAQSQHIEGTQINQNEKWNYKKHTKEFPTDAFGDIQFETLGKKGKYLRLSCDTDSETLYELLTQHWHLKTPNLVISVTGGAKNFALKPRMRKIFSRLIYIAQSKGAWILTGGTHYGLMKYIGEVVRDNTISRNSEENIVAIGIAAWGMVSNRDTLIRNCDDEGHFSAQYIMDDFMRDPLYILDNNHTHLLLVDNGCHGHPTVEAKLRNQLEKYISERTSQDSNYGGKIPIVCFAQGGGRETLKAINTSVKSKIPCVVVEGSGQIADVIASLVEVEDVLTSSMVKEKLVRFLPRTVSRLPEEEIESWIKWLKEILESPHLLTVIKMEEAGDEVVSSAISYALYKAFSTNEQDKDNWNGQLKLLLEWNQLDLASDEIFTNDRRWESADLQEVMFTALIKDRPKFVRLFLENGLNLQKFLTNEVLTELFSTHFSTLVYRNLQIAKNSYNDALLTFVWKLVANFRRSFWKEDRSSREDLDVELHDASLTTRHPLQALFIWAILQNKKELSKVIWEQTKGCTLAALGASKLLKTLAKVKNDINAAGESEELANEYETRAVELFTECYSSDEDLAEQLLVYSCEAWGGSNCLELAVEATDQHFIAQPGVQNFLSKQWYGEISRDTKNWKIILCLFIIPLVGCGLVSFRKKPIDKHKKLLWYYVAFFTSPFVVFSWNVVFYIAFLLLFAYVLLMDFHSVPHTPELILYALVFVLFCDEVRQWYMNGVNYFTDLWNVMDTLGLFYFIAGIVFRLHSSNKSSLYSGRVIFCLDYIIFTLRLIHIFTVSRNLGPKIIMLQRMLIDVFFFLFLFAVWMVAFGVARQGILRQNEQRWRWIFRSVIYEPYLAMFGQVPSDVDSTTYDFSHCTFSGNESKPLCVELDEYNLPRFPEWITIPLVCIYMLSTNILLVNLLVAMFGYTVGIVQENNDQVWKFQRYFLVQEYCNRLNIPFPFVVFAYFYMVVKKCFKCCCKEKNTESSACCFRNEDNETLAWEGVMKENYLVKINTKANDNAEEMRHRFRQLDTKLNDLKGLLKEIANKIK
Sequence of rat TRPV1 (O35433 whole entry): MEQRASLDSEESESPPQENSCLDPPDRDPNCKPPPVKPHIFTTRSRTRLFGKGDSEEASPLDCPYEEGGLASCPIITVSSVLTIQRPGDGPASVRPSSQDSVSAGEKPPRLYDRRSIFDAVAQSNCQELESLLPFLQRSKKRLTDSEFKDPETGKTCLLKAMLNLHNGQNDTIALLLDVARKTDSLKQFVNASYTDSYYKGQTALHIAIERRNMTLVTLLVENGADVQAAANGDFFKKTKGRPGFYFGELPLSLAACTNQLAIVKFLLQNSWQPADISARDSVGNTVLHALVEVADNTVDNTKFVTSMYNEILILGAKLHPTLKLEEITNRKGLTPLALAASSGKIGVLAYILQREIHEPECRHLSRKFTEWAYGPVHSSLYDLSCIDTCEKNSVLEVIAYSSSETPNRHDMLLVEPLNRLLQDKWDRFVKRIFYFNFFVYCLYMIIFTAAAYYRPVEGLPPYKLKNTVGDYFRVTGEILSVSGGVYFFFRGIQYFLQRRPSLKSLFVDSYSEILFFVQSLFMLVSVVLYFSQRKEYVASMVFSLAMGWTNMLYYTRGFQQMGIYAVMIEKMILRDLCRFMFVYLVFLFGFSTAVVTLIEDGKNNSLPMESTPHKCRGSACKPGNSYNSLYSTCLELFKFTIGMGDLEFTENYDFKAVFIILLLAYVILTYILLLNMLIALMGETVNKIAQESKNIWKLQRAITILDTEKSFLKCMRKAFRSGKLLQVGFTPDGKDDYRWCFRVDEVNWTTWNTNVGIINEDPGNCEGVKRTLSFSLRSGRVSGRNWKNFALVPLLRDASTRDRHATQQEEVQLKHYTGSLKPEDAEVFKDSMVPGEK
Sequence of hTRPV1 (Q8NER1 whole entry): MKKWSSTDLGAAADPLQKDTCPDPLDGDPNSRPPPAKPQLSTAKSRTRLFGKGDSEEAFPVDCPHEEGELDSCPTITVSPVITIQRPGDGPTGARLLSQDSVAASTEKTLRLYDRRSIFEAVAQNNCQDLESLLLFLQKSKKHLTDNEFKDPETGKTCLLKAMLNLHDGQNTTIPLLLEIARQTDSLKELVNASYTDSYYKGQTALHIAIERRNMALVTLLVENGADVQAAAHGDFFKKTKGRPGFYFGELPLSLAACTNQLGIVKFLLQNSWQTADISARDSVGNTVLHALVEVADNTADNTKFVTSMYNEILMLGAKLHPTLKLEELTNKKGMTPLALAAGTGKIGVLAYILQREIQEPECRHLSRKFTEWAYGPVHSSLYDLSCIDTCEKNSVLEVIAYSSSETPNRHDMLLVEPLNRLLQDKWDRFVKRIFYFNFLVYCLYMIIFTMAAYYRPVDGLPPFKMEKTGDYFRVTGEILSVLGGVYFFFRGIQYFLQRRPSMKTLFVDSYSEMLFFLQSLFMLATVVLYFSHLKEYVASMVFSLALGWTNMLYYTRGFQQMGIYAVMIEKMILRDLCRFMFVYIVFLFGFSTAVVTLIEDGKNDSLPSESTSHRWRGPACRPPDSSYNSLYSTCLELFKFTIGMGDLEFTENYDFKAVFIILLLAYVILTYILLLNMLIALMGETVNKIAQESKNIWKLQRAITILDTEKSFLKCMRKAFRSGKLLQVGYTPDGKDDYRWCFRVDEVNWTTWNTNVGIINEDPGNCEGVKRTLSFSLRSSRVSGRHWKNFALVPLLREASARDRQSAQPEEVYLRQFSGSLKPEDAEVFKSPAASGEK

Cn1cnc2ncn(Cc3nc(CCc4ccc(Cl)cc4)no3)c(=O)c21 [AMG0902, 1-((3-(4-Chlorophenethyl)-1,2,4-oxadiazol-5-yl)methyl)-7-methyl-1H-purin-6(7H)-one]
inhibition of specific ligand binding to each target ([1]; 40 targets profiled at CEREP): < 33% | IC50 ([1]; read-out: in vitro potency at 40 targets profiled at CEREP): > 10 µM | IC90 (human TRPA1): 0.186 ± 0.018 µM | IC50 (rTRPV3): > 10 µM | IC50 (hTRPV1): > 10 µM | Kp ([2]; brain): 0.2 | clearance ([2]; male, plasma, iv, 2 mg/kg): 41.7 mL/min/kg | IC50 (rTRPM8): > 10 µM | fraction unbound at 15 min, 5 µg/mL [3]: 0.29 | rearing time ([4]; 300 mg/kg p.o., 1 h before): 308 ± 67 s | total distance traveled ([4]; 300 mg/kg p.o., 1 h before): 7437 ± 900 cm | effect on total distance traveled vs vehicle [4]: no significant effect | effect on SNL-induced mechanical allodynia [5]: no significant effect | IC50 (rTRPA1): > 25 µM | rearing time ([6]; AMG0902 100 mg/kg p.o.): 264 ± 52 s | effect on CFA-induced reduction in rearing [6]: no significant reduction | mean unbound plasma concentration ([7]; CFA Randall Selitto model, 300 mg/kg p.o.): 35 ± 11 µM | mean unbound plasma concentration ([7]; CFA rearing model, 100 mg/kg p.o.): 6.1 ± 2.4 µM | mean unbound plasma concentration ([7]; SNL model, 300 mg/kg p.o.): 8.4 µM | mean Cu concentration (unbound plasma) ([7]; open field assay, 300 mg/kg p.o.): 12.6 ± 5.4 µM | IC50 (hTRPV4): > 10 µM | IC50 (rat TRPV1): > 10 µM | effect on AITC-induced licking/flinching (TRPA1 [8]): dose-dependent prevention | IC90 (rat TRPA1; CHO, read-out: IC90 against rat TRPA1): 0.3 µM | IC50 (rat TRPA1; rTRPA1 (4-ONE) IC50, 35 µM 4-ONE): 0.585 ± 0.11 µM | IC50 (rat TRPA1; rTRPA1 (AITC) IC50, 80 µM AITC): 0.068 ± 0.038 µM | IC50 (rat TRPA1; rTRPA1 (Methylglyoxal) IC50, 2.74 mM methylglyoxal): 0.151 ± 0.005 µM | IC50 (rat TRPA1; rTRPA1 (Osmol) IC50, 100 mOsmol hypo-osmolarity): 0.0097 ± 0.002 µM | IC90 (TRPA1 [9]): 1.7 µM | IC50 (mouse TRPA1): 0.113 ± 0.077 µM

CC(C)c1ccc(NC(=O)Cn2cnc3c2c(=O)n(C)c(=O)n3C)cc1 [HC-030031]
effect on mechanically evoked action potential firing in C-fibers (C-fibers): reduced mechanically evoked action potential firing

CCC(=N\O)/C(C)=C/c1ccc(F)cc1 [A-967079]
Efficacy (CCI, SNL, CFA; CCI, SNL, CFA, MH, 62 mg/kg, p.o., ref Chen et al.[42]): ineffective | effect on von Frey-evoked tactile allodynia (CCI, SNL, CFA; CFA or SNL models): no effect | effect on AITC-induced licking/biting in vivo [10]: efficiently blocks

NCC1(CC(=O)O)CCCCC1 [gabapentin, reference compound]
effect on total distance traveled vs vehicle [4]: not significantly reduced | effect on SNL-induced mechanical allodynia [5]: significantly reversed

COc1ccc2cc([C@H](C)C(=O)O)ccc2c1 [naproxen, reference compound]
rearing time ([6]; naproxen 3 mg/kg p.o.): 418 ± 49 cm | effect on CFA-induced reduction in rearing [6]: significant inhibition
